This passage reports inhibition results from PubChem BioAssay AID1556 (The Scripps Research Institute Molecular Screening Center, 2009).

The campaign covered roughly 290,000 compounds. About 1,300 (0.45%) were called active. Shown is part of a subset that was picked to be rich in actives. A number with no mark means an inactive call.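 How the source made its calls: active means inhibition above the mean plus 3 SD of all compounds in the same screening run (cut at about 4.5% in these data); inactive means the rest.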

This assay has as its system metallo-beta-lactamase IMP-1 (Pseudomonas aeruginosa). The assay can be described thus: inhibition of IMP-1 nitrocefin hydrolysis – biochemical, epi-absorbance readout, Pseudomonas aeruginosa enzyme, primary screen (AID 1556).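 Further: 0% = IMP-1 with DMSO and 100% = DMSO wells lacking enzyme.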 The note with it: purified IMP-1, nitrocefin hydrolysis, epi-absorbance fluorescence; at 5.6 µM; active compounds read high. The method in brief:
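System: purified IMP-1; amount: IMP-1 0.2 nM before substrate addition; compound: single dose, 5.6 µM; times: 25 °C, 15 min preincubation, 25 min reaction; signal: Epi-absorbance via hydrolysed-nitrocefin quenching of white-plate fluorescence, 480/530 nm, EDTA stop; benchmarks: DMSO with and without IMP-1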
As usually defined, the inhibition is the change of the read-out against control, counted positive when it falls. Consider `C/C(=N\NS(=O)(=O)c1ccc(Br)cc1)c1cccs1`, for which the inhibition is -3.54%.

For `C=CCn1c(=O)c(C(=O)Nc2ncccc2O)c(O)c2ccccc21`, the inhibition was -5.49%.

Take `CCOC(=O)c1cnc(SCC(=O)Nc2cccc(OC)c2)nc1N`: the inhibition is -1.9%.

Take `Cc1cccc(C2=N/C(=C/c3cccs3)C(=O)O2)c1`: the inhibition was -0.41%.

Consider `Oc1c(Cl)cc(Cl)cc1/C=N/c1ncn[nH]1`, for which the inhibition is 11.9% (active).

As for `Cc1ccc(C(=O)O)cc1-c1ccc(/C=C2\SC(=O)N(CC(=O)Nc3ccc4c(c3)OCO4)C2=O)o1`, the inhibition is 8.27% (active).

Consider `Clc1ccc(C2=CSC3=Nc4cccc5cccc(c45)N23)cc1`, for which the inhibition is 5.6% (active).

For `COc1ccc(Cl)cc1S(=O)(=O)Nc1cccc(C(=O)O)c1`, the inhibition was -2.2%.

As for `CC(C)N(C(=O)Cn1cc(S(=O)(=O)CC(=O)N2CCOCC2)c2ccccc21)C(C)C`, the inhibition is 1.49%.

Consider `CC1=C(C(=O)Nc2ccccc2)C(c2ccco2)C(C#N)=C(SCC(N)=O)N1` (stereo unspecified), for which the inhibition was -0.1%.

With `CCOC(=O)CCc1c(C)c2ccc(OCc3nn[nH]n3)c(C)c2oc1=O`, the inhibition is -1.75%.

As to `CCOC(=O)C1=C(c2ccccc2)NC(=O)NC1c1cc(OC)c(OC)cc1OC` (stereo unspecified), the inhibition was -2.08%.

As for `COc1ccc(NC(=O)CN2C(=O)COc3ccc(S(=O)(=O)N4CCOCC4)cc32)cc1`, the inhibition was -3.61%.

`CN1C/C(=C/c2cccs2)C(=O)/C(=C\c2cccs2)C1`: the inhibition was 0.42%.

Consider `C=CCNC(=O)COc1coc(CN2CCN(Cc3ccccc3)CC2)cc1=O`, for which the inhibition was 2.52%.

As for `Oc1ccc(Br)cc1C=Nc1ccc2[nH]ncc2c1`, the inhibition was -1.06%.

As to `FC(F)(F)C1CCCN(c2nsc3ccccc23)C1` (stereo unspecified), the inhibition was -3.15%.

For the compound `CCOc1ccc(NC(=O)N2CC=C(n3c(=O)[nH]c4ccccc43)CC2)cc1`, the inhibition is 6.24% (active).

Turning to `O=C(Nc1cccc(-c2nc3ccccc3[nH]2)c1)c1ccc(C(=O)Nc2cccc(-c3nc4ccccc4[nH]3)c2)cc1`, the inhibition is 4.99% (active).

Consider `COc1ccc(OC)c(S(=O)(=O)N2CCCC(C(=O)NCCc3ccccc3)C2)c1` (stereo unspecified), for which the inhibition is -0.65%.

With `Cc1nc2sc(C(=O)c3ccccc3)c(N)c2c2c1CCCC2`, the inhibition is -2.49%.

As for `Cc1nc(CN(C)C(=O)CC2C(=O)NCCN2Cc2ccc(F)cc2)cs1` (stereo unspecified), the inhibition is -2.3%.

`O=C(Cc1cccs1)Nc1cccc(-c2nc3ccccc3[nH]2)c1`: the inhibition was -5.9%.

In the case of `Cc1c(CCC(=O)O)c(=O)oc2c(C)c(OCc3ccccc3Cl)ccc12`, the inhibition is 11.5% (active).

For `C[n+]1ccc(/C=C/c2c[nH]c3ccccc23)cc1`, the inhibition was 11.3% (active).

On to `COc1cc(Br)cc(/C=N/c2ncn[nH]2)c1O`, for which the inhibition is 7.88% (active).

Turning to `NS(=O)(=O)c1ccc(NC(=O)COC(=O)c2cc3ccccc3oc2=O)cc1`, the inhibition is -1.27%.

As for `COc1cccc(CNC(=O)C2CC(=O)N(C3CCCCCCC3)C2)c1` (stereo unspecified), the inhibition is -1.11%.

For `COc1ccccc1C(=O)NNC(=O)CCN1C(=O)/C(=C\c2ccccc2)SC1=S`, the inhibition is -0.96%.

For `CC(=O)c1cc2c(cc1NC(=O)Cn1nc(-c3ccc(F)cc3)ccc1=O)OCO2`, the inhibition is -1%.

Consider `O=C1c2ccccc2C(=O)N1c1cccc2ccccc12`, for which the inhibition is -2.06%.

For the compound `C[C@@H]1CC[C@@]2(OC1)O[C@H]1C[C@H]3[C@@H]4CC=C5C[C@@H](O)[C@H](O)C[C@]5(C)C4CC[C@]3(C)[C@H]1[C@@H]2C` (stereo partly specified), the inhibition is -4.13%.

For the compound `O=C(COC(=O)c1c2c(nc3ccccc13)/C(=C\c1cccs1)CCC2)Nc1ccccc1Cl`, the inhibition is -3.13%.

For `COc1cc(/C=C2/SC(=S)N(Cc3ccccc3)C2=O)cc(OC)c1O`, the inhibition was 10% (active).

For `COc1ccc(CNC(=O)CN(c2ccc(OC)c(Cl)c2)S(=O)(=O)c2ccc(C)cc2)cc1`, the inhibition is -0.9%.

For the compound `CNC(=S)NNC(=O)c1cccn(Cc2ccccc2)c1=O`, the inhibition was -3.24%.

Consider `Cc1cccc(NS(=O)(=O)c2cc(Cl)ccc2Cl)n1`, for which the inhibition is 4.66% (active).

`CC1CCN(C(=O)CN(c2ccc(Oc3ccccc3)cc2)S(C)(=O)=O)CC1`: the inhibition is -2.25%.

`O=C(NCCCc1ccccc1)C(=O)NCC1OCCN1S(=O)(=O)c1ccccc1` (stereo unspecified): the inhibition is -6.52%.

As for `COCc1c(C(=O)N/N=C\c2cccnc2)nnn1-c1nonc1N`, the inhibition is -2.01%.

With `COc1ccc(/C=C(\C#N)c2c[nH]c3ccccc23)cc1`, the inhibition is -0.02%.

Turning to `Cc1oc2c(F)c(F)c(F)c(F)c2c1S(=O)(=O)Nc1cccc(C(F)(F)F)c1`, the inhibition is -0.74%.

Take `Cc1cc(-c2ccc(C)c(S(=O)(=O)NC(C)Cc3ccco3)c2)on1` (stereo unspecified): the inhibition is -1.25%.

Regarding `Cc1cc([N+](=O)[O-])ccc1NC(=O)c1ccc(NC(=O)C(C)C)cc1`, the inhibition was -0.19%.

Take `CC1CCN(C(=O)CCNC(=O)c2ccccc2)CC1`: the inhibition was -1.09%.

`CCCSc1nc2sc3c(c2c(=O)n1-c1ccc(OC)cc1)CCN(C)C3`: the inhibition was -1.47%.

For `CCCc1cc(=O)oc2c(C)c(OCC(=O)NCc3ccccn3)ccc12`, the inhibition was -4.36%.

`Cc1ccccc1NC(=O)Cn1cc(C(=O)C2CC2)c2ccccc21`: the inhibition was -0.7%.

For the compound `CCOC(=O)C1=C(c2ccc(OC)cc2)C(=O)c2ccccc2C1=O`, the inhibition was -1.49%.

With `Cc1cc(F)ccc1S(=O)(=O)N1CCCOC1CNC(=O)C(=O)NCCC1=CCCCC1` (stereo unspecified), the inhibition is -1.85%.

Take `Nc1nc(-c2ccccc2)cc(-c2ccccc2)n1`: the inhibition is -4.04%.

As for `O=C(NCCCn1ccnc1)C(=O)NCC1OCCN1S(=O)(=O)c1cc(F)ccc1F` (stereo unspecified), the inhibition is 5.52% (active).

As for `Cc1snc(SCc2c(F)cccc2Cl)c1C#N`, the inhibition is -3.78%.

For `CN1C(=O)c2cccc3c(N)ccc(c23)C1=O`, the inhibition was 41.5% (active).

In the case of `COc1ccc(C2=NS(=O)(=O)N(C)C(C(=O)N3CCCCC3)=C2)cc1`, the inhibition is -5.03%.

As for `Cc1cc(/C=C2\SC(=O)N(C)C2=O)c(C)n1-c1cccc(C(=O)O)c1`, the inhibition was -1.7%.

For the compound `CC(NC(=O)COc1ccc(-c2ccccc2)cc1)C1CCCO1` (stereo unspecified), the inhibition is -0.53%.

Take `Cn1ccc(=Nc2ccc(NC(=O)c3ccc(N=c4ccn(C)c5ccc([N+](=O)[O-])cc45)cc3)cc2)cc1`: the inhibition is 14.8% (active).

Turning to `COc1ccc(CC(NC(C)=O)C(=O)NC2CCN(C(=O)C3CC3)CC2)cc1OC` (stereo unspecified), the inhibition was -2.45%.

Regarding `COc1ccc(C(=O)NN2C(=O)C3C(c4ccccc4)C=CC(c4ccccc4)C3C2=O)cc1` (stereo unspecified), the inhibition was 53.9% (active).

On to `CC1=C(C(=O)OCC2CCCCC2)C(c2ccc(F)cc2)NC(=O)N1` (stereo unspecified), for which the inhibition is 28.3% (active).

Take `Cc1ccnc(NC(=O)c2ccco2)n1`: the inhibition is 29.4% (active).

As for `CCOc1ccc(-n2c(SCC(=O)OC)nc3sc4c(c3c2=O)CCN(C)C4)cc1`, the inhibition was 1.15%.

On to `O=C(N/N=C/c1cc(Cl)cc([N+](=O)[O-])c1O)C(O)(c1ccccc1)c1ccccc1`, for which the inhibition was -3.33%.

As to `COc1cccc(OCC(=O)NNC(=O)c2cnccn2)c1`, the inhibition was -3%.

For `O=C(CNC(=O)c1ccccc1F)c1ccc(Br)cc1`, the inhibition was -2.02%.

On to `COc1ccccc1-c1sc2ccccc2c1-c1ccc(C(C)=O)cc1`, for which the inhibition was 1.15%.

On to `CCn1c(=S)sc2c(=O)n(CC(=O)Nc3ccc(OC)cc3)c(C)nc21`, for which the inhibition was -1.8%.

For `COC(=O)C1=C(C)NC2=C(C(=O)c3ccccc32)C1c1ccc(-c2ccc(C(=O)O)cc2)o1` (stereo unspecified), the inhibition is 21.7% (active).

As to `Cc1ccccc1NC(=O)CN1C(=O)N/C(=C\c2cccn2-c2cccc(C(=O)O)c2)C1=O`, the inhibition is -2.07%.

With `Cc1cc(OCC(=O)NCC(O)c2ccccc2)c2c(C)c(C)c(=O)oc2c1` (stereo unspecified), the inhibition was -1.48%.

With `O=C(NCc1ccncc1)C(=O)NCC1OCCN1S(=O)(=O)c1ccc(Br)cc1` (stereo unspecified), the inhibition was -1.07%.

`COc1ccc(NC(=O)Cn2ncn3c(cc4ccccc43)c2=O)c(OC)c1OC`: the inhibition is -2.6%.

For `CCc1ccc(OCC(=O)NCC(c2ccc(Cl)cc2)N2CCCCC2)cc1` (stereo unspecified), the inhibition is -1.02%.

As for `CC(=O)Nc1ccc(S(=O)(=O)N(C)c2nc3ccccc3nc2Cl)cc1`, the inhibition is -0.55%.

As for `CCCOC1CCCN(C(=O)c2cc(COc3cncc(Cl)c3)on2)C1` (stereo unspecified), the inhibition was -0.48%.

As to `CC(C)c1ccc(N(C(=O)c2ccco2)C(C(=O)NC2CCCC2)c2cccnc2)cc1` (stereo unspecified), the inhibition is -1.29%.

Consider `NC(=O)c1ccc(NC(=O)COC(=O)c2c3c(nc4ccccc24)/C(=C\c2ccc4c(c2)OCO4)CCC3)cc1`, for which the inhibition was 19.6% (active).

With `Cc1cc(Cl)ccc1OCCCC(=O)Nc1cccc(-n2cnnn2)c1`, the inhibition was -1.81%.

As for `O=C(O)c1c(NC(=O)N2CCCC2)sc2c1CCCC2`, the inhibition was -2.5%.

Regarding `COC(=O)c1cc(C(=O)NC(C)C2CC3CCC2C3)cc([N+](=O)[O-])c1` (stereo unspecified), the inhibition is -3.23%.

On to `Cc1ccc(C2C3=C(Nc4[nH]n(-c5ccccc5)c(=O)c42)c2ccccc2C3=O)cc1` (stereo unspecified), for which the inhibition is -5.01%.

For the compound `Cc1sc2ncn(CC(=O)NCCCC(=O)N(C)Cc3ccccc3)c(=O)c2c1C`, the inhibition is -3.46%.

`O=C(Nc1ccnn1C1CCN(C/C=C/c2ccc(F)cc2)CC1)C1CCCC1`: the inhibition was 0.74%.

For the compound `CCOc1cccc(NC(=O)C2CCCN(S(=O)(=O)c3ccc(OC)cc3)C2)c1` (stereo unspecified), the inhibition is 0.1%.

For the compound `COc1ccc2c(c1)c1nc3n(c(=O)c1n2CC(=O)Nc1ccccc1)CCS3`, the inhibition was -0.04%.

For the compound `COc1ccccc1CC(=O)Nc1ccc(S(=O)(=O)N2CCCC2)cc1`, the inhibition was -1.76%.

As to `Cc1cccc(N2CCN(C(=O)c3cccc(N4C(=O)C5C6C=CC(C6)C5C4=O)c3)CC2)c1C` (stereo unspecified), the inhibition was -2.92%.

`Cc1cc(NC(=O)Nc2ccccc2[N+](=O)[O-])no1`: the inhibition was -1.98%.

With `CCN(CC(=O)Nc1ccc(S(=O)(=O)N2CCCC2)cc1)CC(=O)Nc1cccc(OC)c1`, the inhibition was 13% (active).

As for `N#Cc1ccc(-c2nc3cc(C#N)c(C#N)cc3nc2-c2ccccc2)cc1C#N`, the inhibition was -3.53%.
